Publication PMC8404201 (Journal of Medicinal Chemistry, 2021)
Entries after “also recorded” stand apart in the source; their conditions may differ.

Legend:
[1] = Pilot mouse pharmacokinetic study; format: in vivo, BALB/c mice; conditions: mice; for gross toxicity after single IV dose: single low-dose 10 mg/kg IV
[2] = Tolerability of repeated daily IP injection in mice; format: in vivo; conditions: 10 sequential daily IP injections, 10 mg/kg (34 in 100% DMSO)
In short: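 Mice got 10 sequential daily IP injections of test compound dissolved in 100% DMSO. They were monitored for clinical adverse signs.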

| Compound | gross toxicity after single IV dose [1] | tolerability / adverse events after repeated daily IP injection [2] | apparent oral bioavailability (F) ([1]; PO vs IV, 10 mg/kg) [%] |
| --- | --- | --- | --- |
| CN(C)c1ccc2cc(-c3cc(Cl)cc(Cl)c3)c(N)nc2c1 [Compound 27, 3-[3,5-Dichlorophenyl]-N^7,N^7-dimethylquinoline-2,7-diamine] | no gross toxicity | not observed; also recorded: tolerable | – |
| CN(C)c1ccc2cc(-c3cn(C)c4ccccc34)c(N)nc2c1 [Compound 34, 3-[3-(N-Methylindolyl)-N^7,N^7-dimethyl]-2,7-quinolinediamine] | no gross toxicity | toxic | < 20 |
